This sample holds only a part of the variants without activity.
B1: tRNA (parent)
chain: GUUCCGUUGGCGUAAUGGUAACGCGUCUCCCUCCUAAGGAGAAGACUGCGGGUUCGAGUCCCGUACGGAACG

Variants of: B1
Assay: yeast fitness relative to wild type (ratio to wild type); higher = fitter; tRNA-Arg(CCU), competitive growth, 37 C, YPD
In short: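 Start and end populations of a pooled competition were compared by 100-nucleotide paired-end sequencing of gene amplicons. The Saccharomyces cerevisiae strains carried tRNA-Arg(CCU) gene variants at the native genomic locus, synthesised with a 3% per-site mutation rate at 69 sites, and competed in YPD at 37°C for 24 hours in six parallel replicates. Darwinian fitness relative to wild type was based on the change in genotype frequencies. Genotypes required ≥ 100 starting reads, and estimates < 0.5 were set to 0.5.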
Work on G6A A20U C27A yielded a yeast fitness of at most 0.5. For A20G A45U, the yeast fitness was 1.04. In the case of G17A A20G C27G A36C U53A, the yeast fitness is reported as 0.639. U8G C11A C27U A37G G39C C49G showed a yeast fitness of at most 0.5. U7A C33A A45C C49U gave a yeast fitness of at most 0.5. In the case of U8A C24A U28C, the yeast fitness is reported as at most 0.5. U35A A65C showed a yeast fitness of 0.781. For A14U G17A A43U, the yeast fitness was at most 0.5. Work on C31G G67C yielded a yeast fitness of 0.888. Work on G6C C46G yielded a yeast fitness of 0.823. U7G G68A showed a yeast fitness of 0.821. Work on A14G G18C C31A A69U yielded a yeast fitness of at most 0.5. Variant G17A C30G A40C A42G has a yeast fitness of at most 0.5. Variant C4A A40U G52C C60G has a yeast fitness of 0.552. Work on G10A C24G G39C C66U yielded a yeast fitness of at most 0.5. With U3C U16A C34A U53C C60U the yeast fitness was at most 0.5. With G18C G38U G51A the yeast fitness was at most 0.5. U3A A21C A36U showed a yeast fitness of at most 0.5. A14U A57C gave a yeast fitness of at most 0.5. U32A C49G C55U showed a yeast fitness of at most 0.5. Work on C5G U8A C29A U35C yielded a yeast fitness of at most 0.5. Work on A20C G25C G38C G56C G63C U64C yielded a yeast fitness of 0.524. Work on A15G U28C U35A G38A C46G C62U yielded a yeast fitness of 0.718. U3A C11U C29A A42G A57C gave a yeast fitness of at most 0.5. Variant U19A A21C C31G G41A A43C has a yeast fitness of at most 0.5. In the case of A37U U47C U53G C62U, the yeast fitness is reported as at most 0.5. For C49G C62U, the yeast fitness was 0.79. In the case of C4A A57C C66U, the yeast fitness is reported as at most 0.5. For U35C C49U G63C, the yeast fitness was 0.548. G6U C11A U13A G52A C61U A69C showed a yeast fitness of 0.527. G9A G56U G58A showed a yeast fitness of 0.563. Work on U47C G67A yielded a yeast fitness of 0.874. For G51A C61A, the yeast fitness was 0.536. Work on A14C A15U G18C yielded a yeast fitness of 0.67. With U7C A15G G17A the yeast fitness was at most 0.5. G6A U13A A14G U32C A42U showed a yeast fitness of at most 0.5. C11G A69C showed a yeast fitness of 0.683. A40U U54A A70U gave a yeast fitness of 0.548. G23A C49U U54C gave a yeast fitness of at most 0.5. With C4U A21C U59C the yeast fitness was at most 0.5. C22G A57U A65C C66G showed a yeast fitness of at most 0.5. Variant C11U A42C G48A has a yeast fitness of 0.566. C11U G25A A57U showed a yeast fitness of at most 0.5. U13A G68C showed a yeast fitness of 0.762. A15C U32C A36C A45C C60U showed a yeast fitness of at most 0.5. Variant C4A A14G C30G A45G G52A G63A has a yeast fitness of at most 0.5. Work on C11G G17A C22U C27U C33G yielded a yeast fitness of at most 0.5. Variant G12A C24U C34U has a yeast fitness of 0.519. With A20U G51A U53G C60G the yeast fitness was at most 0.5. Variant A36U A45U has a yeast fitness of 0.728. For U8A G51C, the yeast fitness was 0.534. Work on C31A A40C C46U C55U G63A yielded a yeast fitness of at most 0.5. For U8C C34A A45C, the yeast fitness was at most 0.5. In the case of U7A C27U U32C, the yeast fitness is reported as 0.575. With G9C G39C C61U the yeast fitness was 0.544. G41A U59A gave a yeast fitness of 0.826. For C22U C24G, the yeast fitness was 0.583. C4G C27A C61A C66U A69C gave a yeast fitness of at most 0.5. With C31G G50A the yeast fitness was 0.837. C4G C22U U32C U64C gave a yeast fitness of at most 0.5. With C5G G10A G52A the yeast fitness was 0.741. For C24U G48C C62A, the yeast fitness was 0.579. U7A G9C G17C G48A G67U gave a yeast fitness of at most 0.5. Work on C5G U35G C49A yielded a yeast fitness of at most 0.5. With C22G G48C the yeast fitness was 0.811. In the case of C4A U13C U32G, the yeast fitness is reported as 0.571. Work on G18C U35G G41C C66G yielded a yeast fitness of at most 0.5. In the case of C31U C34A A40G, the yeast fitness is reported as at most 0.5. With C33G U47A C61U A69U the yeast fitness was 0.573. Work on C46G C49A yielded a yeast fitness of 0.7. With A40C C55U the yeast fitness was 0.929. C11G C22G C62U showed a yeast fitness of at most 0.5. Work on G12C G17A C49U U59C yielded a yeast fitness of at most 0.5. U2G U64C showed a yeast fitness of 0.841. With U16G A37G the yeast fitness was 0.673. Variant C11A C27A G67A has a yeast fitness of 0.626. In the case of U26C G48A, the yeast fitness is reported as 1.05. For A15U A43G U47A, the yeast fitness was 0.547. C4U G12C A20G U47A C49U A57U C61A showed a yeast fitness of 0.572. In the case of C11G C29G C31G, the yeast fitness is reported as at most 0.5. Work on C5G A20U C30U C62U yielded a yeast fitness of at most 0.5. With A15C A57U C62G the yeast fitness was at most 0.5. G6A A57U A65C A70C gave a yeast fitness of 0.534. U2G U8A G23A U26G A43G U54C C55A gave a yeast fitness of at most 0.5.
